According to ChEMBL document CHEMBL5303300, “EUbOPEN Chemogenomics Library - Multiplex” (2023):
Where “and” joins values, the source holds several entries; their conditions need not be identical. Equal values may be shown once.

Tested on: Fibroblast
Assay: Multiplex assay against human fibroblast
Assay type: toxicity, cell-based
Conditions: number of replicates 2
Method in brief: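 Cells stained live at seeding with Hoechst33342, BioTracker Green Microtubule Cytoskeleton Dye, MitoTracker Red and Annexin V Alexa Fluor 680 were imaged on a CQ1 microscope at 37°C and 5% CO2 after compound addition. Their classification by CellPathfinder machine-learning gating ran from Hoechst high-intensity objects versus normal cells, to healthy, pyknosed or fragmented nuclei among normal cells, to mitotic or apoptotic among pyknosed cells. Tubulin, mitochondrial-mass and membrane-permeability phenotypes are per cents of healthy-nucleus cells.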

[1] = 12 h, 1 µM, compound concentration 1 uM
[2] = 12 h, 10 µM, compound concentration 10 uM
[3] = 24 h, 1 µM, compound concentration 1 uM
[4] = 24 h, 10 µM, compound concentration 10 uM
[5] = 48 h, 1 µM, compound concentration 1 uM
[6] = 48 h, 10 µM, compound concentration 10 uM

CC(C)S(=O)(=O)c1ccccc1Nc1nc(N[C@@H]2CCCN(CCCCCCCNC(=O)COc3cccc4c3C(=O)N(C3CCC(=O)NC3=O)C4=O)C2)ncc1Cl (some centres not stated)
Population Apoptotic (%) [1]: 55% and 64% | Population Fragmented Nuclei (%) [1]: 12% and 11% | Population Healthy Nuclei (%) [1]: 50% | Population Hoechst High Intensity Objects (%) [1]: 0% | Population Membrane Permeable-Phenotype (%) [1]: 15% and 11% | Population Mitochondria Different-Phenotype (%) [1]: 4% and 2% | Population Mitotic Cells (%) [1]: 44% and 35% | Population Normal (%) [1]: 100% | Population Pyknosed Nuclei (%) [1]: 37% and 38% | Population Tubulin-Different-Phenotype (%) [1]: 40% and 37% | Total Cell Count [1]: 181 and 196 | Population Apoptotic (%) [2]: 65% and 48% | Population Fragmented Nuclei (%) [2]: 12% and 16% | Population Healthy Nuclei (%) [2]: 42% and 33% | Population Hoechst High Intensity Objects (%) [2]: 0% and 1% | Population Membrane Permeable-Phenotype (%) [2]: 56% and 36% | Population Mitochondria Different-Phenotype (%) [2]: 22% and 30% | Population Mitotic Cells (%) [2]: 34% and 52% | Population Normal (%) [2]: 99% and 98% | Population Pyknosed Nuclei (%) [2]: 44% and 49% | Population Tubulin-Different-Phenotype (%) [2]: 72% and 32% | Total Cell Count [2]: 231 and 205 | Population Apoptotic (%) [3]: 68% and 83% | Population Fragmented Nuclei (%) [3]: 10% | Population Healthy Nuclei (%) [3]: 51% | Population Hoechst High Intensity Objects (%) [3]: 0% | Population Membrane Permeable-Phenotype (%) [3]: 7% and 4% | Population Mitochondria Different-Phenotype (%) [3]: 9% and 4% | Population Mitotic Cells (%) [3]: 31% and 16% | Population Normal (%) [3]: 99% and 100% | Population Pyknosed Nuclei (%) [3]: 37% | Population Tubulin-Different-Phenotype (%) [3]: 27% and 15% | Total Cell Count [3]: 171 and 175 | Population Apoptotic (%) [4]: 74% and 79% | Population Fragmented Nuclei (%) [4]: 13% and 14% | Population Healthy Nuclei (%) [4]: 32% and 33% | Population Hoechst High Intensity Objects (%) [4]: 1% | Population Membrane Permeable-Phenotype (%) [4]: 32% and 19% | Population Mitochondria Different-Phenotype (%) [4]: 36% and 39% | Population Mitotic Cells (%) [4]: 26% and 20% | Population Normal (%) [4]: 98% | Population Pyknosed Nuclei (%) [4]: 53% and 51% | Population Tubulin-Different-Phenotype (%) [4]: 68% and 75% | Total Cell Count [4]: 188 and 232 | Population Apoptotic (%) [5]: 63% and 73% | Population Fragmented Nuclei (%) [5]: 15% and 12% | Population Healthy Nuclei (%) [5]: 44% and 43% | Population Hoechst High Intensity Objects (%) [5]: 0% | Population Membrane Permeable-Phenotype (%) [5]: 18% and 9% | Population Mitochondria Different-Phenotype (%) [5]: 5% and 8% | Population Mitotic Cells (%) [5]: 36% and 26% | Population Normal (%) [5]: 99% and 100% | Population Pyknosed Nuclei (%) [5]: 40% and 43% | Population Tubulin-Different-Phenotype (%) [5]: 31% and 36% | Total Cell Count [5]: 173 and 163 | Population Apoptotic (%) [6]: 79% and 83% | Population Fragmented Nuclei (%) [6]: 17% and 13% | Population Healthy Nuclei (%) [6]: 36% and 32% | Population Hoechst High Intensity Objects (%) [6]: 2% and 0% | Population Membrane Permeable-Phenotype (%) [6]: 36% and 34% | Population Mitochondria Different-Phenotype (%) [6]: 14% and 22% | Population Mitotic Cells (%) [6]: 20% and 16% | Population Normal (%) [6]: 97% and 99% | Population Pyknosed Nuclei (%) [6]: 46% and 53% | Population Tubulin-Different-Phenotype (%) [6]: 73% and 60% | Total Cell Count [6]: 196 and 232

CN(C)CCCNc1ccnc(Nc2cccc(Cl)c2)n1
Population Apoptotic (%) [1]: 13% and 30% | Population Fragmented Nuclei (%) [1]: 9% and 15% | Population Healthy Nuclei (%) [1]: 76% and 67% | Population Hoechst High Intensity Objects (%) [1]: 0% | Population Membrane Permeable-Phenotype (%) [1]: 4% | Population Mitochondria Different-Phenotype (%) [1]: 1% | Population Mitotic Cells (%) [1]: 86% and 70% | Population Normal (%) [1]: 99% and 100% | Population Pyknosed Nuclei (%) [1]: 14% and 16% | Population Tubulin-Different-Phenotype (%) [1]: 14% and 10% | Total Cell Count [1]: 249 and 301 | Population Apoptotic (%) [2]: 36% and 44% | Population Fragmented Nuclei (%) [2]: 23% and 18% | Population Healthy Nuclei (%) [2]: 65% and 70% | Population Hoechst High Intensity Objects (%) [2]: 0% | Population Membrane Permeable-Phenotype (%) [2]: 6% and 3% | Population Mitochondria Different-Phenotype (%) [2]: 2% and 1% | Population Mitotic Cells (%) [2]: 63% and 55% | Population Normal (%) [2]: 99% | Population Pyknosed Nuclei (%) [2]: 10% and 11% | Population Tubulin-Different-Phenotype (%) [2]: 32% and 19% | Total Cell Count [2]: 277 and 316 | Population Apoptotic (%) [3]: 35% and 40% | Population Fragmented Nuclei (%) [3]: 13% and 19% | Population Healthy Nuclei (%) [3]: 73% and 66% | Population Hoechst High Intensity Objects (%) [3]: 0% | Population Membrane Permeable-Phenotype (%) [3]: 4% | Population Mitochondria Different-Phenotype (%) [3]: 0% and 2% | Population Mitotic Cells (%) [3]: 64% and 59% | Population Normal (%) [3]: 100% and 99% | Population Pyknosed Nuclei (%) [3]: 13% and 14% | Population Tubulin-Different-Phenotype (%) [3]: 14% and 13% | Total Cell Count [3]: 284 and 321 | Population Apoptotic (%) [4]: 30% and 31% | Population Fragmented Nuclei (%) [4]: 18% and 13% | Population Healthy Nuclei (%) [4]: 61% and 66% | Population Hoechst High Intensity Objects (%) [4]: 1% and 2% | Population Membrane Permeable-Phenotype (%) [4]: 4% and 3% | Population Mitochondria Different-Phenotype (%) [4]: 3% and 0% | Population Mitotic Cells (%) [4]: 69% and 68% | Population Normal (%) [4]: 98% and 97% | Population Pyknosed Nuclei (%) [4]: 20% and 19% | Population Tubulin-Different-Phenotype (%) [4]: 32% and 17% | Total Cell Count [4]: 319 and 392 | Population Apoptotic (%) [5]: 56% and 66% | Population Fragmented Nuclei (%) [5]: 18% and 25% | Population Healthy Nuclei (%) [5]: 70% and 65% | Population Hoechst High Intensity Objects (%) [5]: 0% | Population Membrane Permeable-Phenotype (%) [5]: 3% and 1% | Population Mitochondria Different-Phenotype (%) [5]: 0% | Population Mitotic Cells (%) [5]: 43% and 33% | Population Normal (%) [5]: 99% | Population Pyknosed Nuclei (%) [5]: 10% and 9% | Population Tubulin-Different-Phenotype (%) [5]: 12% and 5% | Total Cell Count [5]: 314 and 360 | Population Apoptotic (%) [6]: 22% and 29% | Population Fragmented Nuclei (%) [6]: 17% and 16% | Population Healthy Nuclei (%) [6]: 66% and 70% | Population Hoechst High Intensity Objects (%) [6]: 6% | Population Membrane Permeable-Phenotype (%) [6]: 3% and 2% | Population Mitochondria Different-Phenotype (%) [6]: 2% and 0% | Population Mitotic Cells (%) [6]: 77% and 70% | Population Normal (%) [6]: 93% | Population Pyknosed Nuclei (%) [6]: 16% and 13% | Population Tubulin-Different-Phenotype (%) [6]: 33% and 16% | Total Cell Count [6]: 391 and 463
